Measured values taken from ChEMBL document CHEMBL1124495 (1989).
Converted amounts (≈) assume the structure as drawn.

Experiments:
Format in all cases: functional
Staphylococcus aureus [1] = assay: Antibacterial activity carried out in vitro against Staphylococcus aureus VGH 84-47
Staphylococcus aureus [2] = assay: Antibacterial activity carried out in vitro against Staphylococcus aureus ATCC 29213
Enterococcus faecalis = assay: Antibacterial activity carried out in vitro against Streptococcus faecalis UCI 85-30
Escherichia coli [3] = assay: Activity was determined after subcutaneous administration against Escherichia coli #311(MP) in mouse protection test; settings: sc
Method in brief: (§1)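 CD-1 female mice (20 ± 2 g) infected intraperitoneally with 0.5 mL standardized bacterial suspension: E. coli #311 in trypticase-soy broth, S. aureus Smith in 5% hog gastric mucin. Treated 0.5 h post-infection, oral or subcutaneous, 2-fold dose increments in 0.5 mL 0.2% aqueous agar, five mice per dose. 7-day survival pooled from three tests; ED50 by probit analysis.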

Escherichia coli [4] = assay: Activity was determined after peroral administration against Escherichia coli #311(MP) in mouse protection test; settings: po; method in brief: as §1
Staphylococcus aureus [5] = assay: Antibacterial activity carried out in vitro against Staphylococcus aureus Smith(MP)
Pseudomonas aeruginosa = assay: Antibacterial activity carried out in vitro against Pseudomonas aeruginosa K84-16
Staphylococcus aureus [6] = assay: Activity was determined after subcutaneous administration against Staphylococcus aureus Smith(MP) in mouse protection test; settings: sc; method in brief: as §1
Staphylococcus aureus [7] = assay: Antibacterial activity carried out in vitro against Staphylococcus aureus K82-26
Escherichia coli [8] = assay: Antibacterial activity carried out in vitro against Escherichia coli ATCC 25922
Klebsiella pneumoniae = assay: Antibacterial activity carried out in vitro against Klebsiella pneumoniae CMC 84-31
Staphylococcus aureus [9] = assay: Activity was determined after peroral administration against Staphylococcus aureus Smith(MP) in mouse protection test; settings: po; method in brief: as §1
Serratia marcescens = assay: Antibacterial activity carried out in vitro against Serratia marcescens MOR 84-41
Escherichia coli [10] = assay: Antibacterial activity carried out in vitro against Escherichia coli MOR 84-20
Escherichia coli [11] = assay: Antibacterial activity carried out in vitro against Escherichia coli #311(MP)
Enterobacter cloacae = assay: Antibacterial activity carried out in vitro against Enterobacter cloacae VHG 84-39

| Structure (SMILES) | MIC (Staphylococcus aureus [1]) | MIC (Staphylococcus aureus [2]) | MIC (Enterococcus faecalis) | MIC (Staphylococcus aureus [5]) | MIC (Pseudomonas aeruginosa) | MIC (Staphylococcus aureus [7]) | MIC (Escherichia coli [8]) | MIC (Klebsiella pneumoniae) | MIC (Serratia marcescens) | MIC (Escherichia coli [10]) | MIC (Escherichia coli [11]) | MIC (Enterobacter cloacae) | ED50 (Escherichia coli [3]) | ED50 (Escherichia coli [4]) | ED50 (Staphylococcus aureus [6]) | ED50 (Staphylococcus aureus [9]) |
| --- | --- | --- | --- | --- | --- | --- | --- | --- | --- | --- | --- | --- | --- | --- | --- | --- |
| CCn1cc(C(=O)O)c(=O)c2cc(F)c(N3CCN(C)CC3)cc21 [PEFLOXACIN] | 0.5 µg/mL (≈ 1.5 µM) | 0.5 µg/mL (≈ 1.5 µM) | 4 µg/mL (≈ 12 µM) | 0.25 µg/mL (≈ 0.75 µM) | 4 µg/mL (≈ 12 µM) | 0.5 µg/mL (≈ 1.5 µM) | 0.06 µg/mL (≈ 0.18 µM) | 0.25 µg/mL (≈ 0.75 µM) |  |  |  |  | 0.4 mg/kg | 1.1 mg/kg | 2 mg/kg | 3.1 mg/kg |
| CN1CCN(c2c(F)c(F)c3c(=O)c(C(=O)O)cn(-c4ccc(F)cc4)c3c2F)CC1 | 4 µg/mL (≈ 9.19 µM) | 2 µg/mL (≈ 4.59 µM) | 64 µg/mL (≈ 147 µM) | 2 µg/mL (≈ 4.59 µM) | 32 µg/mL (≈ 73.5 µM) | 2 µg/mL (≈ 4.59 µM) | 2 µg/mL (≈ 4.59 µM) | 2 µg/mL (≈ 4.59 µM) | 2 µg/mL (≈ 4.59 µM) | 2 µg/mL (≈ 4.59 µM) | 1 µg/mL (≈ 2.3 µM) | 4 µg/mL (≈ 9.19 µM) |  |  |  |  |
| CCn1cc(C(=O)O)c(=O)c2c(F)c(F)c(N3CCSCC3)c(F)c21 | 1 µg/mL (≈ 2.69 µM) | 1 µg/mL (≈ 2.69 µM) | 32 µg/mL (≈ 85.9 µM) | 0.5 µg/mL (≈ 1.34 µM) | 64 µg/mL (≈ 172 µM) | 1 µg/mL (≈ 2.69 µM) | 4 µg/mL (≈ 10.7 µM) | 8 µg/mL (≈ 21.5 µM) | 2 µg/mL (≈ 5.37 µM) | 4 µg/mL (≈ 10.7 µM) | 4 µg/mL (≈ 10.7 µM) | 8 µg/mL (≈ 21.5 µM) |  |  |  |  |
| CCn1cc(C(=O)O)c(=O)c2c(F)c(F)c(N3CCOCC3)c(F)c21 | 1 µg/mL (≈ 2.81 µM) | 1 µg/mL (≈ 2.81 µM) | 32 µg/mL (≈ 89.8 µM) | 1 µg/mL (≈ 2.81 µM) | 64 µg/mL (≈ 180 µM) | 1 µg/mL (≈ 2.81 µM) | 4 µg/mL (≈ 11.2 µM) | 4 µg/mL (≈ 11.2 µM) | 1 µg/mL (≈ 2.81 µM) | 4 µg/mL (≈ 11.2 µM) | 2 µg/mL (≈ 5.61 µM) | 4 µg/mL (≈ 11.2 µM) |  |  |  |  |
| CCn1cc(C(=O)O)c(=O)c2c(N3CCN(C)CC3)c(F)c(F)c(F)c21 | > 128 µg/mL | > 128 µg/mL | > 128 µg/mL | > 128 µg/mL | > 128 µg/mL | > 128 µg/mL | > 128 µg/mL | > 128 µg/mL | > 128 µg/mL | > 128 µg/mL | > 128 µg/mL | > 128 µg/mL |  |  |  |  |
| O=C(O)c1cn(C2CC2)c2cc(N3CCNCC3)c(F)cc2c1=O [CIPROFLOXACIN] | 1 µg/mL (≈ 3.02 µM) | 1 µg/mL (≈ 3.02 µM) | 2 µg/mL (≈ 6.04 µM) | 0.12 µg/mL (≈ 0.362 µM) |  | 0.5 µg/mL (≈ 1.51 µM) |  | 0.03 µg/mL (≈ 0.0905 µM) | 0.008 µg/mL (≈ 0.0241 µM) |  |  |  |  |  |  |  |

Continued by falling MIC (Staphylococcus aureus [1]), values first:

| MIC (Staphylococcus aureus [1]) | MIC (Staphylococcus aureus [2]) | MIC (Enterococcus faecalis) | MIC (Staphylococcus aureus [5]) | MIC (Pseudomonas aeruginosa) | MIC (Staphylococcus aureus [7]) | MIC (Escherichia coli [8]) | MIC (Klebsiella pneumoniae) | MIC (Serratia marcescens) | MIC (Escherichia coli [10]) | MIC (Escherichia coli [11]) | MIC (Enterobacter cloacae) | Structure (SMILES) | ED50 (Escherichia coli [3]) | ED50 (Escherichia coli [4]) | ED50 (Staphylococcus aureus [6]) | ED50 (Staphylococcus aureus [9]) |
| --- | --- | --- | --- | --- | --- | --- | --- | --- | --- | --- | --- | --- | --- | --- | --- | --- |
| 128 µg/mL (≈ 359 µM) | 128 µg/mL (≈ 359 µM) | > 128 µg/mL | 64 µg/mL (≈ 180 µM) | > 128 µg/mL | 32 µg/mL (≈ 89.8 µM) | > 128 µg/mL | > 128 µg/mL | > 128 µg/mL | > 128 µg/mL | > 128 µg/mL | > 128 µg/mL | CCn1cc(C(=O)O)c(=O)c2c(N3CCOCC3)c(F)c(F)c(F)c21 |  |  |  |  |
| 32 µg/mL (≈ 83.5 µM) | 64 µg/mL (≈ 167 µM) | > 128 µg/mL | 32 µg/mL (≈ 83.5 µM) | > 128 µg/mL | 16 µg/mL (≈ 41.7 µM) | 4 µg/mL (≈ 10.4 µM) | 8 µg/mL (≈ 20.9 µM) | 4 µg/mL (≈ 10.4 µM) | 4 µg/mL (≈ 10.4 µM) | 4 µg/mL (≈ 10.4 µM) | 8 µg/mL (≈ 20.9 µM) | CC(C)n1cc(C(=O)O)c(=O)c2c(F)c(F)c(N3CCN(C)CC3)c(F)c21 |  |  |  |  |
| 8 µg/mL (≈ 20.4 µM) | > 128 µg/mL | > 128 µg/mL | 128 µg/mL (≈ 327 µM) | > 128 µg/mL | 8 µg/mL (≈ 20.4 µM) | > 128 µg/mL | > 128 µg/mL | > 128 µg/mL | > 128 µg/mL | 128 µg/mL (≈ 327 µM) | > 128 µg/mL | CCn1cc(C(=O)O)c(=O)c2c(N3CCCC3)c(F)c(N3CCCC3)c(F)c21 |  |  |  |  |
| 2 µg/mL (≈ 5.42 µM) | 2 µg/mL (≈ 5.42 µM) | 32 µg/mL (≈ 86.6 µM) | 2 µg/mL (≈ 5.42 µM) | 32 µg/mL (≈ 86.6 µM) | 2 µg/mL (≈ 5.42 µM) | 0.12 µg/mL (≈ 0.325 µM) | 0.5 µg/mL (≈ 1.35 µM) | 0.25 µg/mL (≈ 0.677 µM) | 0.25 µg/mL (≈ 0.677 µM) | 0.25 µg/mL (≈ 0.677 µM) | 0.5 µg/mL (≈ 1.35 µM) | CCn1cc(C(=O)O)c(=O)c2c(F)c(F)c(N3CCN(C)CC3)c(F)c21 |  |  |  |  |
| 0.5 µg/mL (≈ 1.42 µM) | 0.5 µg/mL (≈ 1.42 µM) | 8 µg/mL (≈ 22.8 µM) | 0.5 µg/mL (≈ 1.42 µM) | 4 µg/mL (≈ 11.4 µM) | 0.5 µg/mL (≈ 1.42 µM) | 0.06 µg/mL (≈ 0.171 µM) | 0.25 µg/mL (≈ 0.712 µM) | 0.12 µg/mL (≈ 0.342 µM) | 0.12 µg/mL (≈ 0.342 µM) | 0.06 µg/mL (≈ 0.171 µM) | 0.25 µg/mL (≈ 0.712 µM) | CCn1cc(C(=O)O)c(=O)c2cc(F)c(N3CCN(C)CC3)c(F)c21 |  |  |  |  |
| 0.5 µg/mL (≈ 1.31 µM) | 0.5 µg/mL (≈ 1.31 µM) | 4 µg/mL (≈ 10.5 µM) | 0.25 µg/mL (≈ 0.656 µM) | 4 µg/mL (≈ 10.5 µM) | 0.5 µg/mL (≈ 1.31 µM) | 0.015 µg/mL (≈ 0.0393 µM) | 0.06 µg/mL (≈ 0.157 µM) | 0.06 µg/mL (≈ 0.157 µM) | 0.06 µg/mL (≈ 0.157 µM) | 0.03 µg/mL (≈ 0.0787 µM) | 0.06 µg/mL (≈ 0.157 µM) | CN1CCN(c2c(F)c(F)c3c(=O)c(C(=O)O)cn(C4CC4)c3c2F)CC1 | 0.35 mg/kg | 0.5 mg/kg | 2.1 mg/kg | 3.6 mg/kg |
| 0.25 µg/mL (≈ 0.735 µM) | 0.5 µg/mL (≈ 1.47 µM) | > 128 µg/mL | 0.25 µg/mL (≈ 0.735 µM) | > 128 µg/mL | 0.5 µg/mL (≈ 1.47 µM) | 2 µg/mL (≈ 5.88 µM) | > 128 µg/mL | 0.5 µg/mL (≈ 1.47 µM) | 4 µg/mL (≈ 11.8 µM) | 2 µg/mL (≈ 5.88 µM) | > 128 µg/mL | CCn1cc(C(=O)O)c(=O)c2c(F)c(F)c(N3CCCC3)c(F)c21 |  |  |  |  |
